Measured values pooled from the literature.
Target: Tyrosine-protein kinase Lyn (LYN, Homo sapiens, UniProt P07948)

Compound | test | conditions | quantity | result
CC(C)(C)c1cc(C=C(C#N)C#N)cc(Br)c1O | enzyme activity, inhibitor | 0.5 µM | remaining activity | 74.1%
Cc1ncc(C)n2nc(/C=C/c3nc(N4CCCC4)cc(N4CCOCC4)n3)nc12 | enzyme activity, inhibitor | 10 µM | inhibition | -13%
O=c1[nH]c2ccccc2n1C1CCN(Cc2ccc(-c3[nH]c4cc5ncnc5cc4nc3-c3ccccc3)cc2)CC1 | enzyme activity | 0.5 µM | remaining activity | 102%
N#CC1(c2ccccn2)CCN(Cc2cc(C(=O)O)c(=O)n3ccccc23)CC1 | cell-free assay, competition with immobilised ligand | 1 µM | remaining binding | 100%
COc1ncccc1-c1cnn2ccc(N3CCN(C(=O)OC(C)C)CC3)nc12 | binding, competition with immobilised ligand | 1 µM | remaining binding | 79%
Cc1nn(C)cc1-c1nc2c(N3CCN(Cc4ccc(Cl)cc4)CC3)c(Cl)cnc2[nH]1 | binding, competition with immobilised ligand | 1 µM | remaining binding | 86%
Cn1cc(-c2cc(F)cc(N3CCn4c(cc5c4CCCC5)C3=O)c2CO)cc(Nc2ccc(N3CCN(C4COC4)CC3)cn2)c1=O | enzyme activity, inhibitor | 0.1 µM | inhibition | 12%
O=C(Nc1cccnn1)N1CCN([C@@H]2CCOc3cc(C(F)(F)F)ccc32)CC1 | enzyme activity, inhibitor | 20 µM | inhibition | -4%
Cn1cncc1[C@](O)(COc1ccc(C#N)cc1-c1ccc(OC(F)(F)F)cc1)c1ccc(C#N)cc1 | cell-free assay, competition with immobilised ligand | 1 µM | remaining binding | 90%
